As a reminder, the inhibition is how much of the control response was suppressed. Read a low inhibition as little suppression.

19 compounds from ChEMBL document CHEMBL1145774, “Synthesis and biological effects of novel 2-amino-3-naphthoylthiophenes as allosteric enhancers of the A1 adenosine receptor” (J Med Chem, 2003) can be followed below.

Experiment [1] has as its target T1, Adenosine receptor A3 (Homo sapiens) (UniProt P0DMS8).
T1 sequence (whole entry): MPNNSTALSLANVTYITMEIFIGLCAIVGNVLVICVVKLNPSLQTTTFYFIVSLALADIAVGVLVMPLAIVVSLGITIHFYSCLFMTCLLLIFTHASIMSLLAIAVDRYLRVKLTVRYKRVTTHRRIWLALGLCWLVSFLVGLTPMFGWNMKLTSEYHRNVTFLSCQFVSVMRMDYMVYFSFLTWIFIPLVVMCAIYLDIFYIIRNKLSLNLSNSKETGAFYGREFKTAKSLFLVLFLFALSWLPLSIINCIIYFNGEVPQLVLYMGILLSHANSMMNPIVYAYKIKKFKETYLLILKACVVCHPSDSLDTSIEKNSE
Nature of the experiment: Ability to displace the binding of [3H]-MRE 3008-F20 to the ligand binding site of CHO:hA3 (human Adenosine receptor) at concentration of 10 uM. In short, it runs like this:
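Assays used 2 nM [3H]MRE 3008F20 on CHO:hA3 membranes (100 µg protein, ADA-treated) for 150 min at 4 °C, in Tris-HCl with MgCl2 and 1 mM EDTA, pH 7.4, with compound from DMSO (1% final). Bound ligand was separated by filtration. Results are % displacement by 10 µM compound, ±STD, n = 3.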

The target of experiment [2] is T2, Adenosine receptor A1 (Homo sapiens) (UniProt P30542).
T2 sequence (whole entry): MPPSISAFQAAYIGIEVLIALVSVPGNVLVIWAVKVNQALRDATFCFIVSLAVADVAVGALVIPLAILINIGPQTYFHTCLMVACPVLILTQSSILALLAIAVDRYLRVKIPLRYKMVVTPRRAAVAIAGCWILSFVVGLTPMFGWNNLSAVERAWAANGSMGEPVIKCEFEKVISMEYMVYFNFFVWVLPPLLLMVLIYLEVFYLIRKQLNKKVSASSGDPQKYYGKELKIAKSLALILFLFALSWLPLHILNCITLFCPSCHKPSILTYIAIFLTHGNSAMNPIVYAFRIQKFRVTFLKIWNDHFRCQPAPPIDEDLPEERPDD
Briefly: Percent change in cAMP content of CHO (Chinese hamster ovary) cells expressing human Adenosine A1 receptor at 10 uM. The class given is functional, cell-based. The procedure, abridged: (§1)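 CHO cells stably expressing human A1 receptor (~8000 fmol/mg protein) were grown in Ham's F-12 with 10% FBS and G-418 for 48 h to confluence. HCl (50 mM final) stopped the reaction, and cAMP was measured by radioimmunoassay. Values are % change versus no-compound control, mean ± SEM of six experiments.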

For experiment [3], the target named is Adenosine receptor A2a (Homo sapiens) (UniProt P29274). Nature of the experiment: Ability to displace the binding of [3H]-ZM 241385, to the ligand binding site of CHO:hA2A (human Adenosine A2A receptor) at concentration of 10 uM. In short, it runs like this: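 CHO:hA2A membranes (100 µg protein, ADA-treated) were incubated with 2 nM [3H]ZM 241385 in Tris-HCl with MgCl2, pH 7.4, for 60 min at 4 °C, with compound from DMSO (1% final). Nonspecific binding was taken with 1 µM ZM241385. After filtration, results are % displacement by 10 µM compound, ±STD, n = 3.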
Sequence of Adenosine receptor A2a (Homo sapiens) (P29274 whole entry): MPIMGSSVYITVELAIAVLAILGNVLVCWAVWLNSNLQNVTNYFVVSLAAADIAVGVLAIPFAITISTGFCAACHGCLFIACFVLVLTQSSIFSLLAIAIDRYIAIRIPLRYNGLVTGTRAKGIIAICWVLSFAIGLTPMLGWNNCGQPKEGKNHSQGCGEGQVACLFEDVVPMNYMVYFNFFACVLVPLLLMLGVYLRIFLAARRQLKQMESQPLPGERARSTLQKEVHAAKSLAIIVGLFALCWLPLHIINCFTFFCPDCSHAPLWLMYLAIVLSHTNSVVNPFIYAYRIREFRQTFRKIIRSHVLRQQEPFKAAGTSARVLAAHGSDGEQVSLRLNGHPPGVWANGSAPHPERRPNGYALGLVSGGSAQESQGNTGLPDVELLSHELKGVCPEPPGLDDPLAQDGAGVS

In experiment [4] the target is T2, Adenosine receptor A1 (Homo sapiens). Briefly: Percent change in cAMP content of CHO (Chinese hamster ovary) cells expressing human Adenosine A1 receptor at 0.1 uM. It is filed as functional, cell-based. The procedure, abridged: as §1
Experiment [5] has the same target. Nature of the experiment: Percent change in cAMP content of CHO (Chinese hamster ovary) cells expressing human Adenosine A1 receptor at 1 uM. The class given is functional, cell-based. The procedure, abridged: as §1
The target is the same in experiment [6]. Nature of the experiment: Dissociation of [3H]CCPA from Adenosine A1 receptor in CHO cells at 10 uM as percent K-1. It is filed as cell-based. The procedure, abridged:
(§2)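 [3H]CCPA was bound to ADA-treated CHO:hA1 membranes in 50 mM Tris-HCl pH 7.4 at 25 °C. Dissociation was started by adding R-PIA (1 µM) with test agent (10 µM), and specific binding was measured 2–180 min afterwards. Kinetic fits gave t1/2 and K-1, expressed as % change from control. Values are the mean of three experiments.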

The target is the same in experiment [7]. Nature of the experiment: Ability to displace the binding of [3H]DPCPX to the ligand binding site of CHO:hA1 (human Adenosine A1 receptor) at concentration of 10 uM. In short, it runs like this:
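Membranes came from hypotonic lysis of CHO:hA1 cells, a 100 000g pellet and ADA 2 U/mL treatment for 30 min at 37 °C. Membranes (100 µg protein) were incubated with 1 nM [3H]DPCPX in Tris-HCl pH 7.4 for 150 min at 25 °C, with compound added from DMSO (1% final). Nonspecific binding was taken with 1 µM DPCPX, and bound ligand was separated on GF/B filters.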

Experiment [8] shares this target. Nature of the experiment: Dissociation rate of [3H]CCPA from Adenosine A1 receptor expressing CHO cells at 10 uM as percent t1/2. The class given is cell-based. In short, it runs like this: as §2
For experiment [9] the target is unchanged. Nature of the experiment: Percent change in cAMP content of CHO (Chinese hamster ovary) cells expressing human Adenosine A1 receptor at 0.01 uM. The class given is functional, cell-based. In short, it runs like this: as §1

With `Nc1sc2c(c1C(=O)c1ccc3ccccc3c1)CCC2`, the inhibition in experiment [1] was 54%; in experiment [3] it was -0%; in experiment [7] it was 14.5%. For the same compound, the Change in experiment [2] is -51%; in [4], -14%; in experiment [5], -15%; in experiment [9] it was -19%. Further, the K-1 decrease in experiment [6] was 29%. This compound showed a T1/2 increase in [8] of 42%.
In the case of `Nc1sc2c(c1C(=O)c1ccc3ccccc3c1)CCN(Cc1ccccc1)C2`, the inhibition in experiment [1] is 22%; in experiment [3], -0%; in experiment [7], 2.5%. For the same compound, the Change in experiment [2] is -60%; in experiment [4] it was -12%; in experiment [5] it was -18%; in experiment [9], -11%.
`Nc1sc2c(c1C(=O)c1ccc3ccccc3c1)CCN(Cc1ccccc1F)C2`: the values for the inhibition in experiment [1], in experiment [3] and in [7] were -0%, -0% and 3%, respectively. For the same compound, the Change is -31% in [2], -3% in experiment [4], -10% in experiment [5] and -3% in experiment [9].
As to `Nc1sc2c(c1C(=O)c1cccc3ccccc13)CCCC2`, the inhibition was 34.5% in experiment [1], -0% in [3] and 2% in experiment [7]. The Change in experiment [2] is -52%; in experiment [4], -15%; in [5], -22%; in [9] it was -11%. In addition, the K-1 decrease in experiment [6] worked out at 23%. The compound further came in with a T1/2 increase in experiment [8] of 29%.
For the compound `Nc1sc2c(c1C(=O)c1ccc(Cl)c3ccccc13)CCC2`, the inhibition in [1], in experiment [3] and in experiment [7] was -0% throughout. The Change is -55% in [2], 15% in [4], -27% in [5] and -10% in [9]. This compound showed a K-1 decrease in experiment [6] of 30%. In experiment [8], this compound showed a T1/2 increase of 43%.
As to `Cc1sc(N)c(C(=O)c2cc(C)c3cc(Cl)ccc3c2)c1C`, the inhibition was -0% in experiment [1], -0% in experiment [3] and 4% in experiment [7]. In addition, the Change was -24% in experiment [2], -0% in experiment [4], -18% in experiment [5] and -0% in experiment [9].
On to `COc1ccc(C(=O)c2c(N)sc3c2CCC3)c2ccccc12`, for which the inhibition in [1] is 57%; in experiment [3] it was -0%; in [7], 19%. The Change is -35% in experiment [2], -3% in experiment [4], -8% in experiment [5] and -6% in [9].
For `Nc1sc2c(c1C(=O)c1ccc(Br)c3ccccc13)CCCC2`, the inhibition in [1] is 48.5%; in experiment [3], 3%; in experiment [7], 12%. The Change was -72% in experiment [2], -10% in [4], -29% in experiment [5] and -6% in experiment [9]. Further, the K-1 decrease in [6] was determined as 30%. Moreover, in [8], the T1/2 increase turned out to be 43%.
With `Nc1sc2ccccc2c1C(=O)c1cccc2ccccc12`, the inhibition was 19% in experiment [1], -0% in experiment [3] and 13.5% in [7]. The Change in [2] was -37%; in experiment [4], 9%; in experiment [5], 1%; in experiment [9] it was 17%.
Regarding `Nc1sc2c(c1C(=O)c1cccc3ccccc13)CCC2`, the values for the inhibition in experiment [1], in [3] and in experiment [7] were -0%, -0% and 8%, respectively. The Change in experiment [2] was -60%; in experiment [4] it was -6%; in [5] it was -29%; in [9], -0.6%. The same compound gave a K-1 decrease in [6] of -0%. In [8], this compound showed a T1/2 increase of -0%.
Consider `Cc1sc(N)c(C(=O)c2ccc3ccccc3c2)c1C`, for which the inhibition in experiment [1], in experiment [3] and in [7] was -0% throughout. Besides, the Change in [2] was -28%; in [4] it was -4%; in experiment [5], -8%; in experiment [9] it was -1%.
In the case of `Cc1cc(C(=O)c2c(N)sc3c2CCC3)cc2ccccc12`, the inhibition in experiment [1] was -0%; in experiment [3], -0%; in [7], 6%. Besides, the Change in experiment [2] was -34%; in experiment [4], -7%; in experiment [5], -13%; in [9] it was -0%.
As to `Nc1sc2c(c1C(=O)c1ccc(Cl)c3ccccc13)CCCC2`, the values for the inhibition in experiment [1], in experiment [3] and in [7] were 30.5%, -0% and 4.8%, respectively. Also, the Change in experiment [2] was -44%; in experiment [4] it was 3%; in experiment [5], -25%; in experiment [9], -11%. Moreover, the K-1 decrease in experiment [6] is 27%. In experiment [8], the T1/2 increase is 36%.
Regarding `Nc1sc2c(c1C(=O)c1ccc(I)c3ccccc13)CCCC2`, the inhibition was found to be 48% in experiment [1], 3% in experiment [3] and 15.3% in experiment [7]. Also, the Change in experiment [2] was -67%; in [4], -4%; in experiment [5], -24%; in experiment [9], -3%. In experiment [6], this compound came in with a K-1 decrease of 38%. This compound also yielded a T1/2 increase in [8] of 60%.
Turning to `Nc1sc2c(c1C(=O)c1ccc(I)c3ccccc13)CCC2`, the inhibition is -0% in experiment [1], -0% in experiment [3] and 3.3% in experiment [7]. In addition, the Change in [2] is -75%; in experiment [4] it was -8%; in experiment [5] it was -22%; in [9], -6%. In addition, the K-1 decrease in [6] was found to be 29%. Further, in experiment [8], the T1/2 increase turned out to be 41%.
As to `Nc1sc2c(c1C(=O)c1ccc3ccccc3c1)CCCC2`, the inhibition in experiment [1] was -0%; in experiment [3] it was -0%; in experiment [7], 3.3%. Besides, the Change in experiment [2] is -42%; in experiment [4], -24%; in [5], -28%; in [9] it was -13%. Moreover, the K-1 decrease in experiment [6] is 9%. Moreover, the T1/2 increase in experiment [8] is 10%.
On to `Cc1sc(N)c(C(=O)c2cccc(C(F)(F)F)c2)c1C`, for which the inhibition in experiment [1] is 21%; in experiment [3] it was -0%; in [7] it was -0%. Moreover, the Change in experiment [2] is -50%; in experiment [4], -7%; in experiment [5], -13%; in experiment [9], -1%. Besides, in experiment [6], the K-1 decrease stood at 30%. Also, the T1/2 increase in [8] came out at 43%.
For `Cc1cc(C(=O)c2c(N)sc3c2CCN(Cc2ccccc2)C3)cc2ccc(Cl)cc12`, the Change in [2] was -9%; in experiment [4], 1%; in [5], -5%; in experiment [9], -1%.
The corresponding values for `Nc1sc2c(c1C(=O)c1ccc3ccccc3c1)CCC(Cc1ccccc1)C2` (configuration not stated) are 28%, 10%, -9% and 7%.
